Measurements as given in ChEMBL document CHEMBL1152490, “SAR study of clubbed [1,2,4]-triazolyl with fluorobenzimidazoles as antimicrobial and antituberculosis agents” (Eur J Med Chem, 2009).
Values after ≈ are worked out from the molar mass of the structure shown.

Experiments:
[1] = Cytotoxicity against african green monkey Vero C1008 cells at 6.25 to 50 µg/ml by neutral red uptake assay; format: cell-based; conditions: chlorocebus sabaeus
[2] = tested on: Escherichia coli; assay: Antimicrobial activity against Escherichia coli after 24 hrs by agar well diffusion assay; format: functional
Summary of the method: (§1)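 Agar well diffusion with modifications, gentamycin as reference standard. Wells 10 mm in diameter punched in agar plates with a sterile steel borer. Strains were kept on agar medium. Compounds were dissolved and applied at 0.5% to 1.0%. Incubation at 24–28 °C for 24 h, then bacterial inhibition was scored.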

[3] = tested on: Salmonella enterica subsp. enterica; assay: Antimicrobial activity against Salmonella typhosa after 24 hrs by agar well diffusion assay; format: functional, Salmonella enterica subsp. enterica serovar Typhi
Summary of the method: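 Agar well diffusion, modified; wells punched with a 10 mm sterile borer. Test compounds applied on impregnated sterile disks at concentrations of 0.5% to 1.0%, with gentamycin as reference standard. Plates incubated at 24–28 °C for 24 h, then bacterial inhibition scored.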

[4] = tested on: Mycobacterium tuberculosis; assay: Antitubercular activity against Mycobacterium tuberculosis H37Rv by microplate alamar blue assay; format: functional
Summary of the method: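 Compounds active in the primary screen were retested at lower concentrations against M. tuberculosis H37Rv by microplate Alamar Blue assay. MIC taken as the lowest concentration giving a 95% fall in fluorescence relative to controls. Rifampin was the reference compound.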

[5] = tested on: Mycobacterium tuberculosis; assay: Antitubercular activity against Mycobacterium tuberculosis H37Rv at 6.25 […] by microplate alamar blue assay; format: functional
Summary of the method: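 M. tuberculosis H37Rv (ATCC 27294) in BACTEC 12B medium, primary screen by broth microdilution microplate Alamar Blue assay at a single concentration of […]. Fluorescent compounds were tested instead in the BACTEC 460 radiometric system.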

[6] = tested on: Pseudomonas aeruginosa; assay: Antimicrobial activity against Pseudomonas aeruginosa after 24 hrs by agar well diffusion assay; format: functional; summary of the method: as §1
[7] = tested on: Staphylococcus aureus; assay: Antimicrobial activity against Staphylococcus aureus after 24 hrs by agar well diffusion assay; format: functional; summary of the method: as §1

| Compound | Activity [1] | inhibition zone (IZ) [2] [mm] | inhibition zone (IZ) [3] [mm] | MIC [4] [µg/mL] | growth inhibition (GI) [5] [%] | inhibition zone (IZ) [6] [mm] | inhibition zone (IZ) [7] [mm] | inhibition zone (IZ) ([3]; Salmonella enterica subsp. enterica serovar Typhi) [mm] |
| --- | --- | --- | --- | --- | --- | --- | --- | --- |
| N#CCn1c(-c2ccc(-n3cncn3)cc2)nc2c(F)cc(F)cc21 | Non-toxic | 24 | 20 | 1.56 (≈ 4.64 µM) | 96 | 26 | 27 | – |
| COc1cccc(Cn2c(-c3ccc(-n4cncn4)cc3)nc3c(F)cc(F)cc32)c1 | Non-toxic | 22 | 21 | 3.13 (≈ 7.5 µM) | 96 | 22 | 24 | – |
| GENTAMICIN | – | 31 | – | – | – | – | – | 30 |
| Fc1cc(F)c2nc(-c3ccc(-n4cncn4)cc3)n(Cc3cccc(C(F)(F)F)c3)c2c1 | Non-toxic | 20 | 18 | < 6.25 | – | 21 | 22 | – |
| CCCn1c(-c2ccc(-n3cncn3)cc2)nc2c(F)cc(F)cc21 | Non-toxic | 18 | 19 | < 6.25 | – | 23 | 21 | – |
| Fc1cc(F)c2nc(-c3ccc(-n4cncn4)cc3)n(Cc3ccccc3)c2c1 | Non-toxic | 15 | 13 | < 6.25 | – | 20 | 19 | – |
| C#CCn1c(-c2ccc(-n3cncn3)cc2)nc2c(F)cc(F)cc21 | Non-toxic | 21 | 24 | 3.13 (≈ 9.33 µM) | 96 | 23 | 25 | – |
| Fc1cccc(Cn2c(-c3ccc(-n4cncn4)cc3)nc3c(F)cc(F)cc32)c1 | Non-toxic | 22 | 24 | 0.36 (≈ 0.888 µM) | 96 | 26 | 29 | – |
| Cn1c(-c2ccc(-n3cncn3)cc2)nc2c(F)cc(F)cc21 | Non-toxic | 21 | 19 | < 6.25 | – | 26 | 28 | – |
| Cc1ccccc1Cn1c(-c2ccc(-n3cncn3)cc2)nc2c(F)cc(F)cc21 | Non-toxic | 18 | 14 | < 6.25 | – | 21 | 19 | – |
| CCn1c(-c2ccc(-n3cncn3)cc2)nc2c(F)cc(F)cc21 | Non-toxic | 16 | 14 | < 6.25 | – | 18 | 23 | – |
| CO[C@H]1/C=C/O[C@@]2(C)Oc3c(C)c(O)c4c(O)c(c(/C=N/N5CCN(C)CC5)c(O)c4c3C2=O)NC(=O)/C(C)=C\C=C\[C@H](C)[C@H](O)[C@@H](C)[C@@H](O)[C@@H](C)[C@H](OC(C)=O)[C@@H]1C [RIFAMPIN] | – | – | – | 0.015 (≈ 0.0182 µM) | 96 | – | – | – |
| Cc1ccc(S(=O)(=O)n2c(-c3ccc(-n4cncn4)cc3)nc3c(F)cc(F)cc32)cc1 | Non-toxic | 16 | 16 | < 6.25 | – | 12 | 14 | – |
| Fc1cc(F)c2nc(-c3ccc(-n4cncn4)cc3)n(Cc3cccc(Cl)c3)c2c1 | Non-toxic | 19 | 18 | 0.58 (≈ 1.37 µM) | 96 | 22 | 26 | – |
| Fc1ccc(Cn2c(-c3ccc(-n4cncn4)cc3)nc3c(F)cc(F)cc32)cc1 | Non-toxic | 19 | 21 | 3.13 (≈ 7.72 µM) | 96 | 23 | 25 | – |
| Cc1cccc(Cn2c(-c3ccc(-n4cncn4)cc3)nc3c(F)cc(F)cc32)c1 | Non-toxic | 18 | 16 | < 6.25 | – | 18 | 21 | – |
| C=CCn1c(-c2ccc(-n3cncn3)cc2)nc2c(F)cc(F)cc21 | Non-toxic | 23 | 23 | < 6.25 | – | 22 | 20 | – |
